Measured values reported in ChEMBL document CHEMBL1130172, “Discovery of a novel class of substituted pyrrolooctahydroisoquinolines as potent and selective delta opioid agonists, based on an extension of the message-address concept” (J Med Chem, 1997).

Tests used:
Mus musculus [1] = experiment: Antinociceptive activity in mouse abdominal constriction test after intracerebroventricular administration; format: functional, Abdomen
In short: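 Male Swiss mice (20-35 g); drug given icv by needle through the skull 1.5 mm right of bregma on the coronal suture (3.5 mm protrusion), 5 min before ip phenyl-p-benzoquinone (2 mg/kg, 10 mL/kg, at 37 °C).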

[2] = biological target: Kappa-type opioid receptor (Mus musculus, UniProt P33534); experiment: Binding affinity against Opioid receptor kappa 1 using [3H]-U-69,593 as radioligand
In short: (§1)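 Whole-brain (minus cerebellum) membranes from male CD-1 mice in 50 mM Tris-HCl pH 7.4, preincubated 45 min at 37 °C. μ labelled with 0.7 nM [3H]DAMGO, κ with 1.2 nM [3H]U69593 (PEI-presoaked filters); 50 min at 25 °C in triplicate; nonspecific with 10 μM naloxone. IC50 by nonlinear regression, Ki by Cheng–Prusoff; mean ± SEM, n=3 unless stated.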

[3] = biological target: T1, Delta-type opioid receptor (Mus musculus, UniProt P32300); experiment: In vitro antagonist activity against Opioid receptor delta 1 in the presence of 30 nM naltrindole, in a mouse vas deferens assay; format: functional, tissue-based
Mu-type opioid receptor = Mu-type opioid receptor (Mus musculus, UniProt P42866); experiment: Binding affinity against Opioid receptor mu 1 using [3H][D-Ala2, MePhe4, Gly-ol5]-enkephalin as radioligand; in short: as §1
[4] = biological target: T1, Delta-type opioid receptor; experiment: Binding affinity against Opioid receptor delta 1 using [3H][D-Ala2, D-Leu5]-enkephalin as radioligand
[5] = biological target: T1, Delta-type opioid receptor; experiment: In vitro agonist activity for Opioid receptor delta 1 was determined in a mouse vas deferens assay; format: functional, tissue-based
Mus musculus [6] = organism: Mus musculus; experiment: Selectivity ratio of the affinity for kappa and delta opioid receptors (Ki kappa/Ki delta)
In short: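 Ratios of Ki values: δ Ki from [3H]DADLE (1 nM) on NG108-15 membranes; μ Ki from [3H]DAMGO (0.7 nM) and κ Ki from [3H]U69593 (1.2 nM) on mouse brain membranes; all 25 °C competition assays with Ki derived by Cheng–Prusoff.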

[7] = biological target: T1, Delta-type opioid receptor; experiment: Inv itro antagonist activity against Opioid receptor delta 1 in the presence of 30 nM naltrindole, in a mouse vas deferens assay; format: functional, tissue-based
In short: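 Isolated vasa deferentia from CD-1 mice (25–35 g) held in Mg2+-free Krebs buffer, oxygenated with 95% O2/5% CO2, at 37 °C. Electrical field stimulation: 50 ms trains of 2 ms pulses at 50 Hz, 60–70 V maximal, trains at 0.1 Hz. Agonist concentration–response curves built cumulatively in the presence of 30 nM naltrindole.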

Sequence of Kappa-type opioid receptor (P33534 whole entry): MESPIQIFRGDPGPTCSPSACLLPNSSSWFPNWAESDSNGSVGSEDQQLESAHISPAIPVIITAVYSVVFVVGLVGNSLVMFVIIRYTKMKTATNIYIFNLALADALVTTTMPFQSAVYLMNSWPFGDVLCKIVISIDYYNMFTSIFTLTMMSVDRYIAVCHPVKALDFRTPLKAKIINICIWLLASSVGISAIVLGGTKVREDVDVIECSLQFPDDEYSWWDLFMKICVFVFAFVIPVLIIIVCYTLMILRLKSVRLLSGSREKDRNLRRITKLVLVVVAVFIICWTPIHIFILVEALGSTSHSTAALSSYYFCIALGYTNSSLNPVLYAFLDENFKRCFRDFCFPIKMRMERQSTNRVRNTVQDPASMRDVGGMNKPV
Sequence of Mu-type opioid receptor (P42866 whole entry): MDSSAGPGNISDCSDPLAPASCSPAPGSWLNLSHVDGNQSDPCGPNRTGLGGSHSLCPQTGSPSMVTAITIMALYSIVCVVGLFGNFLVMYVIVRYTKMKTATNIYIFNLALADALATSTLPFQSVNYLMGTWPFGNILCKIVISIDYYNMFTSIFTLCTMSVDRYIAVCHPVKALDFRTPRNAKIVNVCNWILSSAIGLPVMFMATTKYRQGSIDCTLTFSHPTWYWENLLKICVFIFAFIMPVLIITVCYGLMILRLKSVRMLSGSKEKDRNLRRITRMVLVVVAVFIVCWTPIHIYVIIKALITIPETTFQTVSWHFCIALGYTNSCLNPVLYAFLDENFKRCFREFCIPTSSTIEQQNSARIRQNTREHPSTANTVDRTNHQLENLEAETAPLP
T1 sequence (P32300 whole entry): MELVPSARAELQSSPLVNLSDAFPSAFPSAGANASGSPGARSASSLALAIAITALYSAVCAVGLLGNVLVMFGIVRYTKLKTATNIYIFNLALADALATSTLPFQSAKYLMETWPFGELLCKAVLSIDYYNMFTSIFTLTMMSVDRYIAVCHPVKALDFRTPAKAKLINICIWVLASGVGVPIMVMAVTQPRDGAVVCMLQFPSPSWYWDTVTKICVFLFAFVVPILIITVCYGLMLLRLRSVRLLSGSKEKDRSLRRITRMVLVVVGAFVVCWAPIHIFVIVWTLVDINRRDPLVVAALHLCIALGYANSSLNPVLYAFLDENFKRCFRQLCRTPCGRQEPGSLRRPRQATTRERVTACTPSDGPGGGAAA

SMILES | Ki [2] | Ki (Mu-type opioid receptor) | Ki [4] | Selectivity ratio (Mus musculus [6]) | other results
CCN1CC[C@]2(c3cccc(O)c3)Cc3[nH]c(C(=O)N(CC)CC)c(C)c3C[C@H]2C1 (racemic) [listing 1 of 2 here] | 1.3 µM | 0.407 µM | 0.0019 µM | – | ED50 (Mus musculus [1]): 1.6 ug mouse-1; IC50 [3]: 0.33 µM; IC50 [5]: 0.034 µM
CCN1CC[C@]2(c3cccc(O)c3)Cc3[nH]c4ccccc4c3C[C@H]2C1 (racemic) [listing 1 of 2 here] | 0.334 µM | 2.09 µM | 0.0071 µM | – | –
CCN(CC)C(=O)c1[nH]c2c(c1C)C[C@H]1CN(C)CC[C@]1(c1cccc(O)c1)C2 (racemic) | 0.5 µM | 0.093 µM | 0.0021 µM | 240 | –
CCN(CC)C(=O)c1[nH]c2c(c1C)C[C@H]1CN(CC3CC3)CC[C@]1(c1cccc(O)c1)C2 (racemic) | 0.0631 µM | 0.0141 µM | 0.0017 µM | 37 | –
CCN1CC[C@]2(c3cccc(O)c3)Cc3[nH]c(C(=O)N(CC)CC)c(C)c3C[C@H]2C1 (racemic) [listing 2 of 2 here] | – | – | – | 690 | –
CCN1CC[C@]2(c3cccc(O)c3)Cc3[nH]c4ccccc4c3C[C@H]2C1 (racemic) [listing 2 of 2 here] | – | – | – | 50 | –
CCN1CC[C@]2(c3cccc(O)c3)Cc3[nH]c4ccccc4c3C[C@H]2C1 (stereo in doubt; (+)-3) [listing 1 of 2 here] | 0.771 µM | 2.62 µM | 0.0022 µM | – | –
CCN1CC[C@]2(c3cccc(O)c3)Cc3[nH]c4ccccc4c3C[C@H]2C1 (stereo in doubt; (+)-3) [listing 2 of 2 here] | – | – | – | 350 | –
CCN1CC[C@]2(c3cccc(O)c3)Cc3[nH]c(C(=O)N(CC)CC)c(C)c3C[C@H]2C1 (stereo in doubt; (+)-5b) [listing 1 of 2 here] | 6 µM | > 5 µM | 3.54 µM | – | –
CCN1CC[C@]2(c3cccc(O)c3)Cc3[nH]c(C(=O)N(CC)CC)c(C)c3C[C@H]2C1 (stereo in doubt; (+)-5b) [listing 2 of 2 here] | – | – | – | 2 | –
CCN1CC[C@]2(c3cccc(O)c3)Cc3[nH]c4ccccc4c3C[C@H]2C1 (stereo in doubt; (-)-3) [listing 1 of 2 here] | 0.167 µM | 1.63 µM | 1.97 µM | – | –
CCN1CC[C@]2(c3cccc(O)c3)Cc3[nH]c4ccccc4c3C[C@H]2C1 (stereo in doubt; (-)-3) [listing 2 of 2 here] | – | – | – | 0.1 | –
CCN1CC[C@]2(c3cccc(O)c3)Cc3[nH]c(C(=O)N(CC)CC)c(C)c3C[C@H]2C1 (stereo in doubt; (-)-5b) [listing 1 of 2 here] | 1.34 µM | 0.129 µM | 0.0009 µM | – | IC50 [7]: 0.462 µM; IC50 [5]: 0.026 µM
CCN1CC[C@]2(c3cccc(O)c3)Cc3[nH]c(C(=O)N(CC)CC)c(C)c3C[C@H]2C1 (stereo in doubt; (-)-5b) [listing 2 of 2 here] | – | – | – | 1480 | –
Oc1ccc2c3c1O[C@H]1c4[nH]c5ccccc5c4C[C@@]4(O)[C@@H](C2)N(CC2CC2)CC[C@]314 [NALTRINDOLE] | 0.0095 µM | 0.015 µM | 0.0005 µM | 20 | –
CN1CC[C@]23c4c5ccc(O)c4O[C@H]2c2[nH]c4ccccc4c2C[C@@]3(O)[C@H]1C5 [OXYMORPHINDOLE] | 0.077 µM | 0.661 µM | 0.0008 µM | 90 | –
C=CCN1C[C@H](C)N([C@H](c2ccc(C(=O)N(CC)CC)cc2)c2cccc(OC)c2)C[C@H]1C [SNC-80] | 1.35 µM | 1.3 µM | – | – | –
